In PMC9055537 (RSC Advances, 2020):
Where a SMILES comes first, the peptide text is derived from it. [ ]: non-standard residue; d: D form. Nva = CCC[C@H](N)C(=O)O; Aib = CC(C)(N)C(=O)O

Target: Aβ42 (Homo sapiens, UniProt P05067)
Assay: Thioflavin-T fluorescence assay, inhibition of Aβ42 aggregation
Assay type: biochemical
Settings: 24 h, read-out: % inhibition of Aβ42 aggregation (ThT fluorescence), test peptide 10 μM (1:5), Aβ42 2 μM, co-incubated 24 h at 37 °C, λex 440 nm, λem 485 nm, mean of triplicate

Sequence of Aβ42 (P05067 672-713): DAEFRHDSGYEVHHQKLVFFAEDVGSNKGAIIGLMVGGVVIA

In order of falling inhibition at 10 µM:
1. CC[C@H](C)[C@H](NC(=O)[C@@H](NC(=O)[C@H](N)C(C)C)C(C)C)C(=O)N[C@@H](C)C(N)=O [12a, D -Val-Val-Ile-Ala-NH2] (H-[dV]VIA-NH2)  82.1%
2. CC[C@H](C)[C@H](NC(=O)[C@@H](NC(=O)[C@@H](N)Cc1ccccc1)C(C)C)C(=O)N[C@@H](C)C(N)=O [12b, Phe-Val-Ile-Ala-NH2] (H-FVIA-NH2)  77.6%
3. CCC[C@H](N)C(=O)N[C@H](C(=O)N[C@H](C(=O)N[C@@H](C)C(N)=O)[C@@H](C)CC)C(C)C [12e, Nva-Val-Ile-Ala-NH2] (H-[Nva]VIA-NH2)  70.3%
4. CC[C@@H](C)[C@@H](NC(=O)[C@@H](N)C(C)C)C(=O)N[C@H](C(=O)N[C@@H](C)C(N)=O)[C@@H](C)CC [13b, Val-D-Ile-Ile-Ala-NH2] (H-V[dI]IA-NH2)  49.4%
5. CC[C@H](C)[C@H](NC(=O)C(C)(C)NC(=O)[C@@H](N)C(C)C)C(=O)N[C@@H](C)C(N)=O [13d, Val-Aib-Ile-Ala-NH2] (H-V[Aib]IA-NH2)  45.3%
6. CC[C@H](C)[C@H](NC(=O)[C@@H](NC(=O)[C@H]1CCCN1)C(C)C)C(=O)N[C@@H](C)C(N)=O [12d, D -Pro-Val-Ile-Ala-NH2] (H-[dP]VIA-NH2)  39.8%
7. CC[C@H](C)[C@H](NC(=O)[C@@H](NC(=O)[C@@H](N)C(C)C)C(C)C)C(=O)NC(C)(C)C(N)=O [15b, Val-Val-Ile-Aib-NH2] (H-VVI[Aib]-NH2)  35.1%
8. CC[C@H](C)[C@H](NC(=O)[C@@H](NC(=O)[C@@H](N)C(C)C)C(C)C)C(=O)N[C@@H](CC(C)C)C(N)=O [15e, Val-Val-Ile-Leu-NH2] (H-VVIL-NH2)  31.2%
9. CC[C@H](C)[C@H](NC(=O)[C@@H](NC(=O)[C@@H](N)C(C)C)C(C)C)C(=O)N[C@H](C)C(N)=O [15a, Val-Val-Ile-D-Ala-NH2] (H-VVI[dA]-NH2)  23.2%
10. CC[C@@H](C)[C@@H](NC(=O)[C@@H](NC(=O)[C@@H](N)C(C)C)C(C)C)C(=O)N[C@@H](C)C(N)=O [14a, Val-Val-D-Ile-Ala-NH2] (H-VV[dI]A-NH2)  21.8%
11. CC[C@H](C)[C@H](NC(=O)[C@H](NC(=O)[C@@H](N)C(C)C)C(C)C)C(=O)N[C@@H](C)C(N)=O [13a, Val-D-Val-Ile-Ala-NH2] (H-V[dV]IA-NH2)  15.7%
12. CC[C@H](C)[C@H](NC(=O)[C@@H]1CCCN1C(=O)[C@@H]1CCCN1)C(=O)N[C@@H](C)C(N)=O [16a, Pro-Pro-Ile-Ala-NH2] (H-PPIA-NH2)  14.2%
13. CC[C@H](C)[C@H](NC(=O)[C@@H](NC(=O)[C@@H](N)C(C)C)C(C)C)C(=O)N[C@H](C(N)=O)C(C)C [15d, Val-Val-Ile-Val-NH2] (H-VVIV-NH2)  11%
14. CC(C)C[C@H](NC(=O)[C@@H](NC(=O)[C@@H](N)C(C)C)C(C)C)C(=O)N[C@@H](C)C(N)=O [14b, Val-Val-Leu-Ala-NH2] (H-VVLA-NH2)  0%

Target: preformed Aβ42 fibrils (Homo sapiens, UniProt P05067)
Assay: Thioflavin-T assay, deformation of preformed Aβ42 fibrils
Assay type: biochemical
Settings: 24 h, test peptide 0.5 μM (1:0.1), Aβ42 2 μM pre-aggregated 24 h

Sequence of preformed Aβ42 fibrils (P05067 672-713): as above

`CC[C@H](C)[C@H](NC(=O)[C@@H](NC(=O)[C@H](N)Cc1ccccc1)C(C)C)C(=O)N[C@@H](C)C(N)=O` [12c, D-Phe-Val-Ile-Ala-NH2] (H-[dF]VIA-NH2) was tested, and the “% Deformation of preformed Aβ42 fibrils” value was 33.7%.

Same assay, conditions: 24 h, test peptide 1 μM (1:0.5), Aβ42 2 μM pre-aggregated 24 h

For `CC[C@H](C)[C@H](NC(=O)[C@@H](NC(=O)[C@H](N)Cc1ccccc1)C(C)C)C(=O)N[C@@H](C)C(N)=O` [12c, D-Phe-Val-Ile-Ala-NH2] (H-[dF]VIA-NH2), the “% Deformation of preformed Aβ42 fibrils” value was 34.9%.

Same assay, conditions: 24 h, test peptide 2 μM (1:1), Aβ42 2 μM pre-aggregated 24 h

`CC[C@H](C)[C@H](NC(=O)[C@@H](NC(=O)[C@H](N)Cc1ccccc1)C(C)C)C(=O)N[C@@H](C)C(N)=O` [12c, D-Phe-Val-Ile-Ala-NH2] (H-[dF]VIA-NH2) was tested, and the “% Deformation of preformed Aβ42 fibrils” value was 57.5%.

Test system: PC-12 cells
Assay: Cytotoxicity studies, MTT assay
Assay type: cell-based, rat
Settings: highest tested concentration 20 μM, 6 h, MTT OD570, triplicate
Outline: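 PC-12 cells were exposed to the test peptide alone at the stated dose for 6 h, with no Aβ added, and viability was read by MTT assay. Untreated cells were set as 100% (positive control). Samples were run in triplicate in three individual experiments and the readings were averaged (<5% variation).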

For `CC[C@H](C)[C@H](NC(=O)[C@@H](NC(=O)[C@H](N)Cc1ccccc1)C(C)C)C(=O)N[C@@H](C)C(N)=O` [12c, D-Phe-Val-Ile-Ala-NH2] (H-[dF]VIA-NH2), the “cytotoxicity, % viable PC-12 cells” value was “negligible cytotoxicity”.
